Common to all, as to assay type: functional, cell-based
The subject of one experiment is MDA-MB-231. In words: Cytotoxicity against human MDA-MB-231 cells after 72 hrs by Cell Titer-Blue cell viability assay. The conditions noted are these: MDA-MB-231, 72 h. Summed up:
(§1)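 Cells kept at 37 °C, 5% CO2 in RPMI 1640 with 10% FBS, penicillin 100 units/mL and streptomycin 100 μg/mL. Log-phase cells harvested by trypsin, washed twice, seeded at 5,000 per well and left overnight. DMSO-dissolved samples diluted and added, then 72 h at 37 °C. Viability read by CellTiter-Blue absorbance. IC50 is the concentration giving 50% growth relative to DMSO control.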

Another experiment has as its system MDA-MB-435. Description: Cytotoxicity against human MDA-MB-435 cells after 72 hrs by Cell Titer-Blue cell viability assay. The conditions noted are these: MDA-MB-435, 72 h. A digest of the protocol:
as §1
On the technique in general: The colour change of resazurin is a common sign of viable cells or microbes.

For the next experiment, the system named is OVCAR-3. In words: Cytotoxicity against human OVCAR-3 cells after 72 hrs by Cell Titer-Blue cell viability assay. The conditions noted are these: OVCAR-3, 72 h. A digest of the protocol:
as §1

What is called IC50 is the concentration needed to halve the response being measured. The low end stands for higher potency, the high end for lower potency. As to `CCc1c(OC)cc2c(c1O)C(=O)C=C(OC)C2=O`, the 50% inhibitory concentration (IC50) with MDA-MB-231 was found to be 7.8 µM; with MDA-MB-435, 2.1 µM; in the experiment on OVCAR-3, 7.3 µM.

On to `CCc1c(OC)cc2c(c1O)C(=O)C[C@@H](OC)[C@H]2O`, for which the half-maximal inhibitory concentration (IC50) with MDA-MB-231, with MDA-MB-435 and with OVCAR-3 was > 25 µM throughout.

`COC1=CC(=O)c2c(cc(OC)c(C)c2O)C1=O`: the IC50 in the experiment on MDA-MB-231 was 15 µM; in the experiment on MDA-MB-435, 3.2 µM; in the experiment with OVCAR-3, 9.6 µM.

With `COC1=CC(=O)c2c(cc(OC)c(C(C)OC(C)=O)c2O)C1=O` (racemic), the half-inhibitory concentration (IC50) in the experiment on MDA-MB-231 stood at 6.2 µM; in the experiment on MDA-MB-435, 0.7 µM; in the experiment with OVCAR-3, 0.9 µM.

As to `COC1=CC(=O)c2c(cc(OC)c(C(C)C3=C(O)C(=O)c4cc(OC)cc(O)c4C3=O)c2O)C1=O` (racemic), the results for the IC50 with MDA-MB-231, with MDA-MB-435 and with OVCAR-3 were 20 µM, 3.6 µM and 17 µM, respectively.

As to `CCc1c(OC)cc2c(c1O)C(=O)C(C(C)c1c(OC)cc3c(c1O)C(=O)C=C(OC)C3=O)=C(O)C2=O` (racemic), the IC50 with MDA-MB-231 amounted to 17 µM; with MDA-MB-435, 15 µM; with OVCAR-3, 18 µM.

On to `COC1=CC(=O)c2c(cc(OC)c(C(C)OC)c2O)C1=O` (racemic), for which the IC50 in the experiment on MDA-MB-231 amounted to 12 µM; in the experiment with MDA-MB-435, 3.4 µM; in the experiment with OVCAR-3 it was 13 µM.

On to `COC1=CC(=O)c2c(cc(OC)c(C(C)O)c2O)C1=O` (racemic), for which the IC50 was 12 µM in the experiment with MDA-MB-231, 3 µM in the experiment with MDA-MB-435 and 7.9 µM in the experiment on OVCAR-3.

As to `COC1=CC(=O)c2c(cc(OC)c(C(C)C3=C(O)C(=O)c4cc(O)c(C(C)=O)c(O)c4C3=O)c2O)C1=O` (racemic) [KIRSCHSTEININ], the IC50 came out at 4.4 µM in the experiment on MDA-MB-231, 2.2 µM with MDA-MB-435 and 6.6 µM in the experiment on OVCAR-3.

Consider `CC(=O)O[C@H]1C(=O)[C@@]2(C)[C@H]([C@H](OC(=O)c3ccccc3)[C@]3(O)C[C@H](OC(=O)[C@H](O)[C@@H](NC(=O)c4ccccc4)c4ccccc4)C(C)=C1C3(C)C)[C@]1(OC(C)=O)CO[C@@H]1C[C@@H]2O` [PACLITAXEL], for which the figures for the half-maximal inhibitory concentration (IC50) in the experiment with MDA-MB-231 and in the experiment with OVCAR-3 were 0.0002 µM and 0.0051 µM, respectively.

Values taken from ChEMBL document CHEMBL4823242, “Cytotoxic Naphthoquinone Analogues, Including Heterodimers, and Their Structure Elucidation Using LR-HSQMBC NMR Experiments” (J Nat Prod, 2021).
